Measured values reported in ChEMBL document CHEMBL4020708, “Studies of CDK 8/19 inhibitors: Discovery of novel and selective CDK8/19 dual inhibitors and elimination of their CYP3A4 time-dependent inhibition potential” (Bioorg Med Chem, 2017).
≈ marks a conversion by molar mass, not a printed value.

Key:
CDK8/Cyclin C = CDK8/Cyclin C (Homo sapiens, UniProt P49336); experiment: Inhibition of kinase tracer 236 binding to full length N terminal GST-tagged human CDK8 (1 to 464 end residues) /CycC ( 1 to 283 end residues) expressed in baculovirus expression system after 60 min by TR-FRET assay
In short: (§1)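 TR-FRET ligand displacement using 20 nM GST-CDK8/CycC or GST-CDK19/CycC, 20 nM Kinase Tracer 236 and Tb-anti-GST antibody. Buffer 25 mM HEPES, 10 mM MgCl₂, 2 mM DTT, 0.01% Tween-20. Incubated 60 min at rt.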

[1] = target: Cyclin-dependent kinase 8 (Homo sapiens, UniProt P49336); experiment: Inhibition of CDK8 in human SW480 cells assessed as reduction in IFN-gamma induced STAT1 phosphorylation at Ser727 residues preincubated for 2 hrs followed by IFN-gamma addition measured after 1 hr by In-cell western assay; format: cell-based
In short: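 SW480 cells kept in L-15 with 10% FBS at 37 °C and plated at 6000 cells/well overnight. Compound applied 2 h, then 10 ng/mL IFN-γ for 1 h. Cells fixed, permeabilized and blocked, then probed overnight at 4 °C with anti-pSTAT1 Ser727. IRDye 800CW secondary plus DRAQ5 for DNA, Odyssey imaging.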

[2] = Solubility of the compound at pH 6.8; format: physicochemical; conditions: buffer
In short: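 Compound added from DMSO solution to JP 2nd disintegration fluid (pH 6.8) and incubated. Precipitate removed by filtration, and filtrate concentration measured by plate reader or HPLC.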

CYP3A4 = CYP3A4 (Homo sapiens, UniProt P08684); experiment: Time-dependent inhibition of CYP3A4 in human liver microsomes assessed as reduction in testosterone to 6beta-hydroxytestosterone conversion by measuring remaining activity at 30 uM preincubated for 60 mins followed by testosterone addition measured after 20 mins in presence of NADPH by UPLC analysis relative to control; format: ADME; conditions: probe testosterone (6beta-hydroxylation), read-out: Activity
In short: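 Compound at 30 μM preincubated with human liver microsomes in phosphate buffer pH 7.4 at 37 °C for 0 or 60 min with an NADPH-generating system. Testosterone then added for 20 min, and 6β-hydroxytestosterone measured by UPLC. Activity expressed as % of DMSO control; % remaining taken after 60 min preincubation.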

Liver [3] = experiment: Intrinsic clearance in mouse liver microsomes at 1 umol/L after 15 to 30 mins in presence of NADPH by LC/MS/MS analysis; format: ADME, microsome; conditions: 1 µM
In short: (§2)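 Human or mouse liver microsomes at 0.2 mg/mL protein in 50 mmol/L phosphate buffer pH 7.4 with 1 μmol/L compound. Reaction started with an NADPH-generating system and stopped at 15 and 30 min with acetonitrile. LC/MS/MS readout. Intrinsic clearance taken as initial metabolic velocity (slope of concentration-time) divided by compound concentration.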

[4] = MRT in mouse at 1 mg/kg, po administered as cassette dose measured up to 8 hrs by LC/MS/MS analysis; format: ADME, organism-based; conditions: in vivo
In short: (§3)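 Cassette dosing to non-fasted mice, 1 mg/kg po (0–8 h). Plasma obtained from blood by centrifugation, deproteinized with acetonitrile, centrifuged, and the supernatant analysed by LC/MS/MS.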

[5] = AUC (0 to 8 hrs) in mouse at 1 mg/kg, po administered as cassette dose by LC/MS/MS analysis; format: ADME, organism-based; parameters: time < 8 hr, dose 1 mg/kg, route oral; conditions: in vivo; in short: as §3
[6] = Total clearance in mouse at 1 mg/kg, po administered as cassette dose measured up to 8 hrs by LC/MS/MS analysis; format: ADME, organism-based; conditions: in vivo
Liver [7] = experiment: Intrinsic clearance in human liver microsomes at 1 umol/L after 15 to 30 mins in presence of NADPH by LC/MS/MS analysis; format: ADME, microsome; conditions: 1 µM; in short: as §2
[8] = Oral bioavailability in mouse at 1 mg/kg administered as cassette dose measured up to 8 hrs by LC/MS/MS analysis; format: ADME, organism-based; conditions: in vivo
In short: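 Bioavailability from mouse cassette dosing, 0.1 mg/kg iv and 1 mg/kg po, non-fasted animals. Plasma was deproteinized with acetonitrile and compound quantified by LC/MS/MS.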

[9] = Cmax in mouse at 1 mg/kg, po administered as cassette dose measured up to 8 hrs by LC/MS/MS analysis; format: ADME, organism-based; parameters: dose 1 mg/kg, route oral; conditions: in vivo; in short: as §3
[10] = target: Cyclin-C/Cyclin-dependent kinase 19 (Homo sapiens, UniProt Q9BWU1); experiment: Inhibition of kinase tracer 236 binding to GST-tagged CDK19/CycC (unknown origin) after 60 min by TR-FRET assay; format: protein-complex assay; in short: as §1
Plasma = experiment: Drug level in mouse plasma treated with (E)-3-(4-(1-Methyl-1H-pyrazol-4-yl)pyridin-3-yl)-N-(4-(morpholinomethyl)phenyl)acrylamide at 1 mg/kg, po administered as cassette dose measured up to 8 hrs by LC/MS/MS analysis; format: ADME, organism-based; conditions: in vivo; in short: as §3

Chain of CYP3A4 (P08684 whole entry): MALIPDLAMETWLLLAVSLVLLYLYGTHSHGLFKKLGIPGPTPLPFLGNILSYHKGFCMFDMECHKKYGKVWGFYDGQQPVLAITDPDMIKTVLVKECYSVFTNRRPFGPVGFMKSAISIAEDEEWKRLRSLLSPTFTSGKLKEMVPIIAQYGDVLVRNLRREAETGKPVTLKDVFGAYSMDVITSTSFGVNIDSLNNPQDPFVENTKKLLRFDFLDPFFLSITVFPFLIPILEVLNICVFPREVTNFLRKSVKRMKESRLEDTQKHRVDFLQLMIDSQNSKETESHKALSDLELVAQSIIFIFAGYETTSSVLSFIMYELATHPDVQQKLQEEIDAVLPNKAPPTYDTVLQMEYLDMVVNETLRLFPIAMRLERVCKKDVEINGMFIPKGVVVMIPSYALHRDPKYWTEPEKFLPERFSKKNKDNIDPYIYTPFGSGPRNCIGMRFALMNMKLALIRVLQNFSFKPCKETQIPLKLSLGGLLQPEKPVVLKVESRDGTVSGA
Chain of Cyclin-dependent kinase 8 (P49336 whole entry): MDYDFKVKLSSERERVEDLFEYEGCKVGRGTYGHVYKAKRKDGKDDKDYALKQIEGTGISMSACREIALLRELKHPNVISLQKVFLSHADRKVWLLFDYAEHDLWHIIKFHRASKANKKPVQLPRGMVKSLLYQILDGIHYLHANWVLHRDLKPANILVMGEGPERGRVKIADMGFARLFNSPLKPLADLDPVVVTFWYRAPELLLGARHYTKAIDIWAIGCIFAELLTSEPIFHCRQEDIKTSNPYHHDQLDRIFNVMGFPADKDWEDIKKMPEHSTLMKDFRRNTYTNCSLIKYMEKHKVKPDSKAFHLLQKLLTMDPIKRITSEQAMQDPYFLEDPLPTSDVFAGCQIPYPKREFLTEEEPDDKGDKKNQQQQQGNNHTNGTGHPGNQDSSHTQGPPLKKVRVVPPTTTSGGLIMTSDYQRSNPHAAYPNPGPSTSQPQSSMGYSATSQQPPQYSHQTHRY
Chain of CDK8/Cyclin C (P49336 whole entry): as above
Chain of CDK8/Cyclin C (P24863 whole entry, further chain): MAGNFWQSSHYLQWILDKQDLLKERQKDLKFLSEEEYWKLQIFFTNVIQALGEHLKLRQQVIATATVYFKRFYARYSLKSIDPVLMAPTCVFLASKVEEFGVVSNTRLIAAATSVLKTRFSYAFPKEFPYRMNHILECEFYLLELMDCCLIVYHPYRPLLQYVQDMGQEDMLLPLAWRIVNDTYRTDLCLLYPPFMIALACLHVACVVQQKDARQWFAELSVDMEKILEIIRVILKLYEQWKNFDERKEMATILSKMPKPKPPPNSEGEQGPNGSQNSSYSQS
Chain of Cyclin-C/Cyclin-dependent kinase 19 (Q9BWU1 whole entry): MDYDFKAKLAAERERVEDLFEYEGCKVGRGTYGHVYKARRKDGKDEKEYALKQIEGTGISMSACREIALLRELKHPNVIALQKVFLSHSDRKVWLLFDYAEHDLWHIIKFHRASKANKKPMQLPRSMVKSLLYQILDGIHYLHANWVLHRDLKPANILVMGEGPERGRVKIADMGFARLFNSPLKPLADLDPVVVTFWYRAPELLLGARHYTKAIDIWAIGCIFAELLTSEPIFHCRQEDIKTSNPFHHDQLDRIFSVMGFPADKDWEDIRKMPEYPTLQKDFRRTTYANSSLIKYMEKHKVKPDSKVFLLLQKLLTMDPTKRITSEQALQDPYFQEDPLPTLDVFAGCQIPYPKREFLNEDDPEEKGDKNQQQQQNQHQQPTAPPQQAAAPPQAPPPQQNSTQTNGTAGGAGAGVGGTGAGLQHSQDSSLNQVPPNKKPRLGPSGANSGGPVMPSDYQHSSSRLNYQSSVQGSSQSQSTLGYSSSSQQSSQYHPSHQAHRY
Chain of Cyclin-C/Cyclin-dependent kinase 19 (P24863 whole entry, further chain): as the sequence (P24863 whole entry, further chain) above

Structure (SMILES)	IC50 (CDK8/Cyclin C)	EC50 [1]	activity at 20 min, 30 µM (CYP3A4)	other results
O=C(/C=C/c1cnccc1-c1cnn(C2CC2)c1)Nc1ccc(CN2CC3CC(C2)O3)cc1	6.7 nM	5.5 nM	108%	solubility [2]: 60 µg/mL (≈ 136 µM)
O=C(/C=C/c1cnccc1-c1cn[nH]c1)Nc1ccc(CN2CCOCC2)cc1	0.54 to 80 nM	21 to 370 nM		IC50 [10]: 100 nM; Drug metabolism (Plasma): Metabolite_Detected; intrinsic clearance (Liver [3]): 6.7 µL/min/mg; microsomal intrinsic clearance (Liver [7]): 5.1 µL/min/mg
Cn1cnc2cc(-c3ccncc3/C=C/C(=O)Nc3ccc(CN4CCOCC4)cc3)ccc21	4800 nM	> 10000 nM		
O=C(/C=C/c1cnccc1-c1cncs1)Nc1ccc(CN2CCOCC2)cc1	41 nM	140 nM		
Cn1cc(-c2cc(N)ncc2/C=C/C(=O)Nc2ccc(CN3CCOCC3)cc2)cn1	990 nM	1300 nM		
Cn1cc(-c2ccnc(O)c2/C=C/C(=O)Nc2ccc(CN3CCOCC3)cc2)cn1	> 10000 nM	> 10000 nM	89%	
Cn1cc(-c2ccncc2/C=C/C(=O)Nc2ccc(CN3C4CCC3COC4)cc2)cn1	6.3 nM	17 nM	99%	
Cn1cc(-c2cc[n+]([O-])cc2/C=C/C(=O)Nc2ccc(CN3CCOCC3)cc2)cn1				Drug metabolism (Plasma): Metabolite_Detected
Cn1cc(-c2ccncc2/C=C/C(=O)Nc2ccc(CNCCO)cc2)cn1				Drug metabolism (Plasma): Metabolite_Detected
Cn1cc(-c2ccncc2/C=C/C(=O)Nc2ccccc2)cn1	51 nM	110 nM	97%	solubility [2]: 26 µg/mL (≈ 85.4 µM)
Cn1cc(-c2ccncc2/C=C/C(=O)Nc2ccc(CN3CCOCC3=O)cc2)cn1				Drug metabolism (Plasma): Metabolite_Detected
Cn1cc(-c2ccncc2/C=C/C(N)=O)cn1	> 10000 nM	> 10000 nM		
Cn1cc(-c2ccncc2CCC(=O)Nc2ccc(CN3CCOCC3)cc2)cn1	41 nM	95 nM	71%	IC50 [10]: 50 nM
O=C(CCc1cnccc1-c1cnn(C2CC2)c1)Nc1ccc(CN2CCOCC2)cc1	29 nM	130 nM	59%	IC50 [10]: 41 nM

Now from value to compound, other results behind:

IC50 (CDK8/Cyclin C)	EC50 [1]	activity at 20 min, 30 µM (CYP3A4)	Structure (SMILES)	other results
27 nM	110 nM		O=C(/C=C/c1cnccc1-c1cnsc1)Nc1ccc(CN2CCOCC2)cc1	
9.6 nM	3.1 nM	101%	O=C(/C=C/c1cnccc1-c1cnn(C2CC2)c1)Nc1ccc(CN2CC3CC2CO3)cc1 (stereo unspecified)	solubility [2]: > 92 µg/mL
16 nM	19 nM	100%	Cn1cc(-c2ccncc2/C=C/C(=O)Nc2ccc(CN3CC4CC3CO4)cc2)cn1 (stereo unspecified)	solubility [2]: > 82 µg/mL
2.5 nM	2.4 nM		Cn1cnc2ccc(-c3ccncc3/C=C/C(=O)Nc3ccc(CN4CCOCC4)cc3)cc21	
4.5 nM	28 nM		O=C(/C=C/c1cnccc1-c1cnn(Cc2ccccc2)c1)Nc1ccc(CN2CCOCC2)cc1	intrinsic clearance (Liver [3]): 118 µL/min/mg; MRT [4]: 1.2 h; AUC(0-t) at 8 h [5]: 26.9 ng·h/mL; CL/F [6]: 96.1 mL/min/kg; microsomal intrinsic clearance (Liver [7]): 78 µL/min/mg; bioavailability [8]: 15.5%; Cmax [9]: 15.7 ng/mL
6.4 to 24 nM	11 to 50 nM		O=C(/C=C/c1cnccc1-c1cnn(C(F)F)c1)Nc1ccc(CN2CCOCC2)cc1	
11 nM	84 nM	98%	Cn1cc(-c2ccncc2/C=C/C(=O)Nc2ccc(CN3CC(F)(F)C3)cc2)cn1	solubility [2]: 44 µg/mL (≈ 107 µM)
8.1 nM	12 nM		COc1ncc(-c2ccncc2/C=C/C(=O)Nc2ccc(CN3CCOCC3)cc2)s1	
4.5 nM	7 nM	91%	Cn1cc(-c2ccncc2/C=C/C(=O)Nc2ccc3c(c2)CCN(CC(F)(F)F)C3)cn1	solubility [2]: > 81 µg/mL
28 nM	150 nM		O=C(/C=C/c1cnccc1-c1cnn(CC(F)(F)F)c1)Nc1ccc(CN2CCOCC2)cc1	
6.2 nM	17 nM	69%	Cn1cc(-c2ccncc2/C=C/C(=O)Nc2ccc(CN3CCC(F)(F)C3)cc2)cn1	solubility [2]: 33 µg/mL (≈ 77.9 µM)
6.4 nM	11 nM	54%	O=C(/C=C/c1cnccc1-c1cnn(C2CC2)c1)Nc1ccc(CN2CCOCC2)cc1	IC50 [10]: 7.6 nM; intrinsic clearance (Liver [3]): 64 µL/min/mg; MRT [4]: 1.5 h; AUC(0-t) at 8 h [5]: 340 ng·h/mL; CL/F [6]: 25.4 mL/min/kg; microsomal intrinsic clearance (Liver [7]): 25 µL/min/mg; bioavailability [8]: 51.2%; Cmax [9]: 208 ng/mL
5.2 nM	3.6 nM	60%	Cn1cc(-c2c(F)cncc2/C=C/C(=O)Nc2ccc(CN3CCOCC3)cc2)cn1	
28 nM	97 nM		COc1ccc(-c2ccncc2/C=C/C(=O)Nc2ccc(CN3CCOCC3)cc2)s1	
8.3 nM	690 nM		NC(=O)c1ccc(-c2ccncc2/C=C/C(=O)Nc2ccc(CN3CCOCC3)cc2)s1	
7.1 nM	14 nM	88%	O=C(/C=C/c1cnccc1-c1cnn(C2CC2)c1)Nc1ccc2c(c1)CCN(CC(F)(F)F)C2	solubility [2]: 3.9 µg/mL (≈ 8.34 µM)
1.5 nM	10 nM		O=C(/C=C/c1cnccc1-c1ccc2[nH]cnc2c1)Nc1ccc(CN2CCOCC2)cc1	
6.7 nM	16 nM	84%	CC1CN(Cc2ccc(NC(=O)/C=C/c3cnccc3-c3cnn(C)c3)cc2)CCO1 (stereo unspecified)	
3.2 nM	8.4 nM	22%	Cn1cc(-c2ccncc2/C=C/C(=O)Nc2ccc3c(c2)CN(CC(F)(F)F)CC3)cn1	solubility [2]: 8.9 µg/mL (≈ 20.2 µM)
20 nM	27 nM	59%	CC1COCCN1Cc1ccc(NC(=O)/C=C/c2cnccc2-c2cnn(C)c2)cc1 (stereo unspecified)	solubility [2]: > 75 µg/mL
6.5 nM	2.3 nM	46%	O=C(/C=C/c1cncc(F)c1-c1cnn(C2CC2)c1)Nc1ccc(CN2CCOCC2)cc1	
